High-throughput results: PubChem, several laboratories
RGS4 pot = potentiators or activators of RGS4 | HEK293 M3R/inducible RGS4, carbachol calcium flux Fluo4; hits give low values | B-score at 10 µM | 0.92% of 310,000 active | AID 463111;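 active = B-score of the integrated calcium signal more than 4 SD below the library mean, with starting fluorescence not abnormally high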;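 note: negative B-score means reduced calcium response which marks RGS4 activation or potentiation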
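Reagent: ECmax carbachol challenge; Test system: M3R-expressing HEK293 line, RGS4 induced by doxycycline; Schedule: overnight RGS4 induction, 30 min dye load 37 °C, 20 min compound RT; Detection: calcium dye Fluo4 fluorescence; Read-out: Agonist-evoked peak-minus-minimum fluorescence over baseline, integrated ratio, B score.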
RGS4 block = human RGS4 inhibition. P49798. HEK293 M3R/RGS4 inducible, Fluo-4 calcium flux; hits give high values; triggered by carbachol at its EC20. 0.45% of 310,000 active. B-score at 10 µM. AID 463165;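 active = B-score, a plate-corrected calcium signal, over three deviations above library mean, with baseline fluorescence within five deviations of library mean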;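 note: RGS4 expression induced by doxycycline in cells with stable M3 receptor; B-score is computed from the integrated fluorescence ratio over baseline after carbachol; higher B-score means a larger calcium signal and so more RGS4 inhibition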
MrgX1 ag = agonists of human MrgX1 receptor | 0.44% of 310,000 active | AID 588627 | MrgX1-HEK293 cells, Fluo-4 calcium fluorescence, agonist mode; hits give high values | Q96LB2 | B-score at 10 µM;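 active = calcium response B-score plate-corrected fluorescence ratio at least 3 library SD, with starting fluorescence B-score inside 5 SD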
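Material: MrgX1-expressing HEK293 cells; input: 15,000 cells per well; doses: test compound given as first of three sequential additions; schedule: overnight plating before 1 h dye loading; technique: Fluo-4 NW calcium-flux fluorescence, kinetic read; evaluation: baseline-normalised fluorescence change ratio, B-scored; control set: plate-wise positive and negative controls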
MrgX1 PAM = human MrgX1 positive allosteric modulation, primary screen | Q96LB2 | MrgX1-HEK293, Fluo-4 calcium flux, FDSS; hits give high values | B-score at 10 µM | 0.63% of 310,000 active;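 active = plate-corrected calcium response at least 3 library SD above typical, normal starting fluorescence, not activating the receptor alone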;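 note: compound read alongside a low EC10 to EC30 dose of BAM8-22 agonist; peak minus trough fluorescence over baseline measured at the second addition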
MrgX1 antag = human MrgX1 receptor antagonism, primary screen; 1.3% of 310,000 active; MRGX1-HEK293 calcium flux, Fluo-4, BAM8-22 antagonism; hits give low values; B-score at 10 µM;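 active = calcium-response B-score plate-corrected more than 3 library SD below zero, starting fluorescence within 5 deviations, no agonist response on first addition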;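 note: peak minus trough fluorescence over baseline after final BAM8-22 challenge near maximal dose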
Cl transport mod = KCC2 (human) Cl- transport modulation. Q9H2X9. 2.2% of 190,000 active. KCC2 cells, thallium flux FluoZin-2 fluorescence. B-score of Tl+ flux slope (higher = more flux/activation; lower = inhibition) at 10 µM;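 active = thallium flux slope and its plate-corrected score both differing from the plate sample mean at a set confidence after two filtering rounds, in either direction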;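 note: slope of fluorescence scaled to starting intensity during 10 to 20 s after thallium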
RGS4 inh valid = RGS4 inhibitor validation | shares compounds with RGS4 block | calcium response, % at 10 µM | 65% of 1,700 active | HEK293 M3R/RGS4, carbachol calcium Fluo-4 fluorescence; carbachol added at its EC20; 0 = buffer wells, 100 = carbachol control;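 active = duplicate-averaged calcium response above the buffer-only control mean plus 5 SD of those controls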;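 note: integrated fluorescence ratio F max minus min over baseline F0; higher response in RGS4-induced cells means RGS4 inhibition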
M3R Ca ctr = non-induced cell nonspecific activity of RGS4 inhibitors; 20% of 1,900 active; activity (percent), % at 10 µM; AID 493000; shares compounds with RGS4 block; HEK293 M3R non-induced, carbachol calcium Fluo-4; submaximal (EC20) carbachol stimulus; buffer wells 0%, carbachol control wells 100%; call rule not given here;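 note: RGS4 induction absent so cells express M3R without RGS4; higher means more calcium signal and flags a non-specific hit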
RGS4 inh ctr2 = signal in non-induced cells without carbachol, RGS4 inhibitor counter-screen; calcium response (agonist-mode artifact), % at 10 µM; shares compounds with RGS4 block; 22% of 1,900 active; HEK293 M3R/RGS4 non-induced, Fluo-4 calcium, no carbachol; normalised: buffer wells 0%, carbachol wells 100%;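 active = duplicate-averaged calcium rise in uninduced cells above buffer wells' mean plus 5 SD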
Large screens that a line does not name were inactive (follow-up assays come after a bar, where shown). A selection: hits, their analogues and other compounds. The true share with any hit is near 4.7%.

CC(=O)N1CCN(C(=O)c2ccc(OC3CCN(CCc4ccccc4)CC3)cc2)CC1	none (no result: Cl transport mod)
C=C1C(=O)O[C@@H]2C[C@@H](C)[C@@H]3C=CC(=O)[C@@]3(C)[C@@H](OC(C)=O)[C@H]12	RGS4 block 7.64, MrgX1 ag 33.5 | RGS4 inh valid 21.5% | M3R Ca ctr inactive | RGS4 inh ctr2 11.0%
CC(=O)/C(=N/Nc1ccccc1)N1CCOCC1	none | RGS4 inh valid inactive | M3R Ca ctr inactive | RGS4 inh ctr2 inactive
Cc1cc(Cl)n2c(nc3ccccc32)c1C#N	RGS4 block 11 (no result: MrgX1 ag, MrgX1 PAM, MrgX1 antag) | RGS4 inh valid 31% | M3R Ca ctr inactive | RGS4 inh ctr2 10%
COc1ccc(C2=NN(c3ccc(C(=O)O)cc3)C(c3ccc(OC)c(OC)c3)C2)cc1 (centres undefined)	RGS4 block 9.3 (no result: Cl transport mod) | RGS4 inh valid 18% | M3R Ca ctr 38% | RGS4 inh ctr2 inactive
CCCCC1=CC2=C(c3ccco3)C(=O)C(C)(OC(=O)c3ccc(OC)cc3)C(=O)C2=CN1CCOC (centres undefined)	RGS4 block 4.91 | RGS4 inh valid 22.0% | M3R Ca ctr 33.5% | RGS4 inh ctr2 inactive
Nc1c(C(=O)O)cnc2c(-c3ccc(Cl)cc3)cnn12	RGS4 block 7.7 | RGS4 inh valid 24% | M3R Ca ctr 31% | RGS4 inh ctr2 inactive
C[C@@H]1C[C@@H]2OC(=O)[C@]3(C)[C@H]2[C@@H](OC3(C)O)[C@]2(C)C(=O)C=C[C@H]12 (some centres undefined)	none
COc1ccc(-c2cnnn2-c2ccc(NC(=O)c3ccco3)cc2)cc1OC	RGS4 block 4.7 | RGS4 inh valid 6.0% | M3R Ca ctr inactive | RGS4 inh ctr2 inactive
Cc1cc(Br)ccc1OCC(=O)NC1CCCC1	none (no result: Cl transport mod)
Cc1cc(N)n2ncc(-c3ccc(Cl)cc3)c2n1	RGS4 block 5.1 | RGS4 inh valid 17% | M3R Ca ctr inactive | RGS4 inh ctr2 inactive
O=C(CC1C(=O)NCCN1C(=O)c1ccc(Cl)cc1)Nc1ccc(F)cc1 (centres undefined)	none (no result: Cl transport mod) | RGS4 inh valid inactive | M3R Ca ctr inactive | RGS4 inh ctr2 inactive
COc1cc2c(cc1OC)C(NNC(=O)c1ccc(Br)o1)=NC(C)(C)C2	none (no result: Cl transport mod)
Cc1cccc(N2C(=O)N3[C@@H]4c5ccccc5OC[C@@H]4[C@@H](c4ccccc4)[C@]3(C)C2=O)c1	none (no result: Cl transport mod) | RGS4 inh valid inactive | M3R Ca ctr inactive | RGS4 inh ctr2 inactive
COCCNC(=S)N(CCO)Cc1cc2cc3c(cc2[nH]c1=O)OCCO3	none (no result: Cl transport mod) | RGS4 inh valid inactive | M3R Ca ctr inactive | RGS4 inh ctr2 inactive
O=[N+]([O-])c1cc(Cl)c2cccnc2c1O	none | M3R Ca ctr inactive | RGS4 inh ctr2 134.5%
Cc1ccc(O)c(NC(=O)c2onc(C)c2Cl)c1	none (no result: Cl transport mod)
NC(=O)CC(NC(=O)Cc1ccc(Cl)cc1)c1ccc(NC2CCCCCCC2)c([N+](=O)[O-])c1 (centres undefined)	RGS4 block 4.68 (no result: Cl transport mod) | RGS4 inh valid 11.0% | M3R Ca ctr inactive | RGS4 inh ctr2 inactive
NC(=O)COC(=O)c1cc(-c2cccs2)nn1-c1ccccc1	none
CC(=O)c1ccc(NC(=O)COC(=O)c2ccc(F)cc2F)cc1	none (no result: Cl transport mod)
O=C(c1ccco1)N1CCN(c2ncnc3c(-c4ccccc4)nsc23)CC1	none | M3R Ca ctr inactive | RGS4 inh ctr2 inactive
CCc1cc(-c2n[nH]c(C)c2-c2nc(C)cs2)c(O)cc1OC	RGS4 block 5.32 | RGS4 inh valid 9.5% | M3R Ca ctr inactive | RGS4 inh ctr2 inactive
CCc1ccc(C(=O)NNC(=O)C2CSC3(C)CCC(=O)N23)cc1 (centres undefined)	none (no result: Cl transport mod)
COc1ccc(NC2CCCN(C(=O)c3ccc(C(C)=O)s3)C2)cc1 (centres undefined)	none (no result: Cl transport mod)
CCOC(=O)[C@@H]1[C@H]2COc3ccccc3[C@@H]2N2C(=O)N(c3ccc(Cl)cc3)C(=O)[C@]12C	none (no result: Cl transport mod) | RGS4 inh valid inactive | M3R Ca ctr inactive | RGS4 inh ctr2 inactive
CN1CCN(c2nc(-c3ccccc3)cc(C(F)(F)F)n2)CC1	none (no result: Cl transport mod)
O=[N+]([O-])c1ccc(-c2nn(-c3ccccc3)cc2/C=N/n2c(-c3ccncc3)n[nH]c2=S)cc1	none | RGS4 inh valid inactive | M3R Ca ctr inactive | RGS4 inh ctr2 inactive
COC(=O)c1c(NC(=O)CC2SC(N)=NC2=O)sc2c1CCC(C)C2 (centres undefined)	none | M3R Ca ctr inactive | RGS4 inh ctr2 inactive
Cc1ccc(C(C2=C(O)CC(C)(C)CC2=O)C2C(=O)CC(C)(C)CC2=O)o1 (centres undefined)	RGS4 block 9.3 | RGS4 inh valid 16% | M3R Ca ctr inactive | RGS4 inh ctr2 inactive
CC1(C)CC(=O)C(C(C2=C(O)CC(C)(C)CC2=O)c2cccs2)C(=O)C1 (centres undefined)	RGS4 block 5.7 (no result: Cl transport mod) | RGS4 inh valid 24% | M3R Ca ctr 58% | RGS4 inh ctr2 inactive
COc1cccc(NC(=O)[C@H](CC(C)C)NC(=O)N2CCn3c2nc2ccccc23)c1	none (no result: Cl transport mod)
CC(C)N1CC(C(=O)Nc2cc(Cl)cc(Cl)c2)CC1=O (centres undefined)	none (no result: Cl transport mod)
NC(=O)CC(NC(=O)Cc1ccc(Br)cc1)c1ccc(NC2CCCC2)c([N+](=O)[O-])c1 (centres undefined)	none | RGS4 inh valid inactive | M3R Ca ctr inactive | RGS4 inh ctr2 inactive
CCOC(=O)[C@@H]1[C@H]2COc3ccccc3[C@@H]2N2C(=O)N(c3ccccc3)C(=O)[C@]12C	none (no result: Cl transport mod) | RGS4 inh valid inactive | M3R Ca ctr inactive | RGS4 inh ctr2 inactive
CCc1cc2c(=O)n(CCCOC)c(SCC(=O)Nc3oc(C)c4c(C)n[nH]c(=O)c34)nc2s1	none (no result: Cl transport mod)
CCOC(=O)c1c(-c2ccccc2)csc1NC(=O)CSc1nc(C)cc(C)n1	none | RGS4 inh valid inactive | M3R Ca ctr inactive | RGS4 inh ctr2 inactive
CCNC(=S)Nc1cccc(S(=O)(=O)NC2=NCCC2)c1	none
CCOC(=O)[C@@H]1[C@H]2COc3ccccc3[C@H]2N2C(=O)N(c3ccc(C)cc3)C(=O)[C@]12C	none (no result: Cl transport mod) | RGS4 inh valid inactive | M3R Ca ctr inactive | RGS4 inh ctr2 inactive
Cc1ccc(CN2CCN(/N=C/c3ccc(N(C)C)cc3)CC2)cc1	RGS4 block 8.79 | RGS4 inh valid inactive | M3R Ca ctr inactive | RGS4 inh ctr2 inactive
N#Cc1nc(COc2ccccc2F)oc1N1CCCCCC1	none (no result: RGS4 pot, RGS4 block, Cl transport mod)
Oc1ccc(/C=C/c2ccc3ccccc3n2)cc1	none
Cc1ccc(C(=O)/C=C\C(=O)c2ccc(C)cc2)cc1	none | RGS4 inh valid inactive | M3R Ca ctr inactive | RGS4 inh ctr2 inactive
CCOC(=O)c1c(-c2ccc(C)o2)csc1NC(=O)CSc1nncs1	RGS4 block 13 | RGS4 inh valid 11% | M3R Ca ctr inactive | RGS4 inh ctr2 inactive
O=C(NN=C1CCCC1)c1[nH]c2ccc(Br)cc2c1-c1ccccc1	RGS4 block 13.3 | RGS4 inh valid 16.5% | M3R Ca ctr inactive | RGS4 inh ctr2 inactive
CCOc1cc(C(=O)NC(=S)Nc2nc(C)cc(C)n2)cc(OCC)c1OCC	none (no result: Cl transport mod)
